{
  "source": "paper PMC6712212",
  "about": "(Drug Design, Development and Therapy, 2019)",
  "tested_on": "NSCLC-H292 cells",
  "assay": "Flow cytometry cell cycle analysis",
  "assay_type": "cell-based, human",
  "procedure,_shortened": "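Cells were grown in six-well plates and treated 48 hrs, then harvested and centrifuged 5 mins. They were resuspended in precooled PBS, centrifuged again, and fixed in 70% ethanol overnight at 4°C. After a PBS rinse, cells were stained with propidium iodide. Red fluorescence of 1×10^5 cells was measured by flow cytometry with 488 nm excitation.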",
  "data": [
    {"smiles": "O[C@@H](CS)[C@@H](O)CS", "note": "[DTT]", "values": [
      {"measurement": "Cell cycle effect (in words)", "value": "cells were blocked in G0/G1phase"}
    ]}
  ]
}
